# The source made the active and inactive calls. No cut-off for these calls is given here.
# Legend:
# NCI-H460 [1] = experiment: Induction of apoptosis in human NCI-H460 cells assessed as activation of caspase 9 activation at 20 uM after 24 hrs by Western blot analysis; type: functional, cell-based
# NCI-H460 [2] = experiment: Induction of apoptosis in human NCI-H460 cells at 5 to 30 uM after 24 hrs by flow cytometric analysis; type: functional, cell-based
# NCI-H460 [3] = experiment: Induction of GRP78 protein expression in human NCI-H460 cells at 5 to 20 uM after 3 hrs by Western blot analysis; type: functional, cell-based
# Outline: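 H460 cells treated for 3 h; GRP78 protein detected by Western blot with actin as loading control.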
# NCI-H460 [4] = experiment: Cytotoxicity against human NCI-H460 cells assessed as reduction of cell viability at 5 to 20 uM after 24 hrs by CellTiter-Glo analysis; type: functional, cell-based
# Outline: (§1)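 H460 cells (5 × 10^3/well) seeded overnight, then given fresh medium containing compound from DMSO stock (final 5, 10, 20 μM; 2.5–30 μM in the figure) for 24 h. Viability measured with CellTiter-Glo and expressed as percent of vehicle-treated cells; Student's t test.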
# NCI-H460 [5] = experiment: Induction of apoptosis in human NCI-H460 cells assessed as late apoptotic cells at 5 uM after 6 hrs by annexinV-propidium iodide staining based flow cytometric analysis relative to control; type: functional
# Outline: (§2)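 H460 cells plated for 6 h, then treated with 5, 10 or 20 μM. Cells washed, trypsin-EDTA detached and resuspended in PBS, then stained with annexin V and propidium iodide plus RNase and 0.1% Triton X-100 for 30 min at 37 °C before flow cytometry. Figure legend gives 6 h incubation.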
# NCI-H460 [6] = experiment: Induction of apoptosis in human NCI-H460 cells assessed as early apoptotic cells at 10 uM after 6 hrs by annexinV-propidium iodide staining based flow cytometric analysis relative to control; type: functional; outline: as §2
# NCI-H460 [7] = experiment: Induction of apoptosis in human NCI-H460 cells assessed as early apoptotic cells at 5 uM after 6 hrs by annexinV-propidium iodide staining based flow cytometric analysis relative to control; type: functional; outline: as §2
# NCI-H460 [8] = experiment: Induction of GRP78 mRNA expression in human NCI-H460 cells at 5 to 20 uM after 3 hrs by real time quantitative PCR analysis; type: functional, cell-based
# Outline: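 H460 cells treated across a concentration range for 3 h. GRP78 mRNA quantified by RT-qPCR, normalized to β-actin and expressed as percent of vehicle.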
# NCI-H460 [9] = experiment: Cytotoxicity against human NCI-H460 cells assessed as cell viability at 20 uM after 24 hrs by CellTiter-Glo analysis; type: functional; conditions: NCI-H460, 24 h, read-out: Activity; outline: as §1
# NCI-H460 [10] = experiment: Induction of XBP-1 protein expression level in human NCI-H460 cells at 5 to 20 uM after 6 hrs by Western blot analysis; type: functional, cell-based
# Outline: (§3)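 H460 cells exposed to 20 μM for varying times, or to a range of concentrations for 6 h. ATF-4 and XBP-1 protein measured by Western blot with actin as loading control.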
# NCI-H460 [11] = experiment: Cytotoxicity against human NCI-H460 cells after 72 hrs by MTT assay; type: functional, cell-based; conditions: NCI-H460, 72 h
# Outline: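 H460 cells grown in RPMI 1640 with 5% FBS at 37 °C, 10% CO2, treated 24 h after seeding. Compounds in DMSO diluted into medium at final 100, 33.3, 11.1 and 3.7 μg/mL for 72 h. MTT (5 mg/mL in 0.9% NaCl) added for 3 h, formazan dissolved in DMSO and read at 570 nm; IC50 derived.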
# NCI-H460 [12] = experiment: Induction of apoptosis in human NCI-H460 cells assessed as non-viable necrotic cells at 10 uM after 6 hrs by annexinV-propidium iodide staining based flow cytometric analysis relative to control; type: functional; outline: as §2
# NCI-H460 [13] = experiment: Induction of apoptosis in human NCI-H460 cells assessed as non-viable necrotic cells at 20 uM after 6 hrs by annexinV-propidium iodide staining based flow cytometric analysis relative to control; type: functional; outline: as §2
# NCI-H460 [14] = experiment: Induction of apoptosis in human NCI-H460 cells at 20 uM after 6 hrs by flow cytometric analysis; type: functional; outline: as §2
# NCI-H460 [15] = experiment: Induction of apoptosis in human NCI-H460 cells assessed as early apoptotic cells at 20 uM after 6 hrs by annexinV-propidium iodide staining based flow cytometric analysis relative to control; type: functional; outline: as §2
# NCI-H460 [16] = experiment: Induction of CHOP protein expression in human NCI-H460 cells at 20 uM after 6 to 24 hrs by Western blot analysis; type: functional, cell-based
# Outline: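 H460 cells treated for 6–24 h, or across a range of concentrations. CHOP protein measured by Western blot, densitometry expressed as percent of control; Student's t test.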
# NCI-H460 [17] = experiment: Induction of apoptosis in human NCI-H460 cells assessed as viable cells at 20 uM after 6 hrs by annexinV-propidium iodide staining based flow cytometric analysis relative to control; type: functional; conditions: NCI-H460, 6 h, read-out: Activity; outline: as §2
# NCI-H460 [18] = experiment: Induction of apoptosis in human NCI-H460 cells assessed as late apoptotic cells at 10 uM after 6 hrs by annexinV-propidium iodide staining based flow cytometric analysis relative to control; type: functional; outline: as §2
# NCI-H460 [19] = experiment: Induction of apoptosis in human NCI-H460 cells assessed as non-viable necrotic cells at 5 uM after 6 hrs by annexinV-propidium iodide staining based flow cytometric analysis relative to control; type: functional; outline: as §2
# NCI-H460 [20] = experiment: Induction of CHOP mRNA expression in human NCI-H460 cells at 20 uM after 12 hrs by real time quantitative PCR analysis; type: functional, cell-based
# Outline: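 H460 cells exposed to a concentration range for 6 or 12 h. CHOP mRNA measured by RT-PCR/qPCR and normalized to β-actin.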
# NCI-H460 [21] = experiment: Induction of apoptosis in human NCI-H460 cells assessed as activation of caspase 3 activity at 20 uM after 24 hrs by Western blot analysis; type: functional, cell-based
# NCI-H460 [22] = experiment: Decrease in p53 expression in human NCI-H460 cells at 20 uM after 12 hrs by Western blot analysis; type: functional, cell-based
# Outline: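 H460 cells exposed to 20 μM for varying times, or to a range of concentrations for 12 h. Lysates made in Tris-HCl pH 7.4/NaCl/NP40/SDS buffer with protease and phosphatase inhibitors, then probed for p53 by Western blot with chemiluminescent detection; bands quantified by densitometry.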
# NCI-H460 [23] = experiment: Induction of apoptosis in human NCI-H460 cells assessed as viable cells at 10 uM after 6 hrs by annexinV-propidium iodide staining based flow cytometric analysis relative to control; type: functional; conditions: NCI-H460, 6 h, read-out: Activity; outline: as §2
# NCI-H460 [24] = experiment: Induction of ATF-4 protein expression level in human NCI-H460 cells at 5 to 20 uM after 6 hrs by Western blot analysis; type: functional, cell-based; outline: as §3
# [25] = target: Transcription factor Jun (Homo sapiens) (UniProt P05412); experiment: Induction of c-Jun phosphorylation in human NCI-H460 cells at 20 uM after 12 hrs by Western blot analysis; type: cell-based
# Outline: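 H460 cells cultured in RPMI 1640 with 5% heat-inactivated FBS at 37 C, 10% CO2; exposed to 20 μM for a time course. Lysed at 0 C in Tris-HCl pH 7.4 buffer with NP40, SDS, and protease/phosphatase inhibitors. Phospho-c-Jun detected by Western blot with chemiluminescence, actin as loading control; band density quantified.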
# NCI-H460 [26] = experiment: Induction of apoptosis in human NCI-H460 cells assessed as viable cells at 5 uM after 6 hrs by annexinV-propidium iodide staining based flow cytometric analysis relative to control; type: functional; conditions: NCI-H460, 6 h, read-out: Activity; outline: as §2
# NCI-H460 [27] = experiment: Cytotoxicity against human NCI-H460 cells assessed as reduction of cell viability at 5 to 30 uM after 24 hrs by CellTiter-Glo analysis; type: functional, cell-based; outline: as §1
# NCI-H460 [28] = experiment: Induction of apoptosis in human NCI-H460 cells assessed as late apoptotic cells at 20 uM after 6 hrs by annexinV-propidium iodide staining based flow cytometric analysis relative to control; type: functional; outline: as §2
# Sequence of Transcription factor Jun (Homo sapiens) (P05412 whole entry): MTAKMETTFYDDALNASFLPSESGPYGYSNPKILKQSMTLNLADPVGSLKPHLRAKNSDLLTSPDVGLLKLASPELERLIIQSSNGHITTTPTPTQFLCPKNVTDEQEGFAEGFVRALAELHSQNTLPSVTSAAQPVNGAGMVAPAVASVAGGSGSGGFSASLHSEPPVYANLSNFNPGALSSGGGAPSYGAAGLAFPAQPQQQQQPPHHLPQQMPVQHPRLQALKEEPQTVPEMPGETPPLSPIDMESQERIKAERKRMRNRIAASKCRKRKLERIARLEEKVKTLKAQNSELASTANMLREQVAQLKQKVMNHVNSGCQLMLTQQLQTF
smiles,measurement,setting,value
COc1cc(/C=C/C(=O)CC(=O)/C=C/c2ccc(O)c(OC)c2)ccc1O [CURCUMIN],Activity,NCI-H460 [1],inactive
same,Activity,NCI-H460 [2],inactive
same,Activity,NCI-H460 [3],inactive
same,Activity,NCI-H460 [4],inactive
same,Activity,NCI-H460 [5],3.66%
same,Activity,NCI-H460 [6],8.57%
same,Activity,NCI-H460 [7],7.97%
same,Activity,NCI-H460 [8],inactive
same,viability at 20 µM,NCI-H460 [9],70%
same,Activity,NCI-H460 [10],inactive
same,IC50,NCI-H460 [11],20.3 µM
same,Activity,NCI-H460 [12],0.23%
same,Activity,NCI-H460 [13],0.32%
same,Activity,NCI-H460 [14],12.02%
same,Activity,NCI-H460 [15],12.02%
same,Activity,NCI-H460 [16],inactive
same,viability at 20 µM,NCI-H460 [17],83.6%
same,Activity,NCI-H460 [18],2.06%
same,Activity,NCI-H460 [19],0.46%
same,Activity,NCI-H460 [20],inactive
same,Activity,NCI-H460 [21],inactive
same,Activity,NCI-H460 [22],inactive
same,viability at 10 µM,NCI-H460 [23],89.2%
same,Activity,NCI-H460 [24],inactive
same,Activity,[25],inactive
same,viability at 5 µM,NCI-H460 [26],87.9%
same,Activity,NCI-H460 [27],inactive
same,Activity,NCI-H460 [28],4.06%
O=C(/C=C/c1ccccc1Br)/C=C/c1ccccc1Br,IC50,NCI-H460 [11],5.78 µM
CN(C)CCCOc1ccc(/C=C2\CC/C(=C\c3ccc(OCCCN(C)C)cc3)C2=O)cc1,IC50,NCI-H460 [11],8.31 µM

# Source: ChEMBL document CHEMBL1781992, “A novel monocarbonyl analogue of curcumin, (1E,4E)-1,5-bis(2,3-dimethoxyphenyl)penta-1,4-dien-3-one, induced cancer cell H460 apoptosis via activation of endoplasmic reticulum stress signaling pathway” (J Med Chem, 2011)
